# Tested on: HEK-293T
# Assay: Multiplex assay against HEK293T;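 on Population Tubulin-Different-Phenotype (%): share of the cells with healthy nuclei that show this phenotype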
# Type: toxicity, cell-based
# Details: human
# Summary of the method: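 With compound added, live cells were imaged on a CQ1 microscope at 37°C and 5% CO2; staining with Hoechst33342, BioTracker Green Microtubule Cytoskeleton Dye, MitoTracker Red and Annexin V Alexa Fluor 680 had been done at seeding. The CellPathfinder machine-learning gating scheme split cells into Hoechst high-intensity objects or normal cells, normal cells into healthy, pyknosed or fragmented nuclei, and pyknosed cells into mitotic or apoptotic. The tubulin, mitochondrial-mass and membrane-permeability phenotypes are per cents of healthy-nucleus cells.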
# [1] = 12 h, 1 µM, compound concentration 1 uM, replicate 1
# [2] = 12 h, 1 µM, compound concentration 1 uM, replicate 2
# [3] = 12 h, 10 µM, compound concentration 10 uM, replicate 1
# [4] = 12 h, 10 µM, compound concentration 10 uM, replicate 2
# [5] = 24 h, 1 µM, compound concentration 1 uM, replicate 1
# [6] = 24 h, 1 µM, compound concentration 1 uM, replicate 2
# [7] = 24 h, 10 µM, compound concentration 10 uM, replicate 1
# [8] = 24 h, 10 µM, compound concentration 10 uM, replicate 2
# [9] = 48 h, 1 µM, compound concentration 1 uM, replicate 1
# [10] = 48 h, 1 µM, compound concentration 1 uM, replicate 2
# [11] = 48 h, 10 µM, compound concentration 10 uM, replicate 1
# [12] = 48 h, 10 µM, compound concentration 10 uM, replicate 2
structure (smiles),measurement,setting,value
CN1C(=O)[C@@H](NC(=O)c2cc3ccccc3[nH]2)N=C(c2ccccc2)c2ccccc21 [DEVAZEPIDE],Population Apoptotic (%),[1],49%
same,Population Fragmented Nuclei (%),[1],9%
same,Population Healthy Nuclei (%),[1],38%
same,Population Hoechst High Intensity Objects (%),[1],11%
same,Population Membrane Permeable-Phenotype (%),[1],8%
same,Population Mitochondria Different-Phenotype (%),[1],73%
same,Population Mitotic Cells (%),[1],50%
same,Population Normal (%),[1],88%
same,Population Pyknosed Nuclei (%),[1],52%
same,Population Tubulin-Different-Phenotype (%),[1],50%
same,Total Cell Count,[1],314
same,Population Apoptotic (%),[2],12%
same,Population Fragmented Nuclei (%),[2],6%
same,Population Healthy Nuclei (%),[2],36%
same,Population Hoechst High Intensity Objects (%),[2],3%
same,Population Membrane Permeable-Phenotype (%),[2],9%
same,Population Mitochondria Different-Phenotype (%),[2],34%
same,Population Mitotic Cells (%),[2],87%
same,Population Normal (%),[2],96%
same,Population Pyknosed Nuclei (%),[2],56%
same,Population Tubulin-Different-Phenotype (%),[2],28%
same,Total Cell Count,[2],205
same,Population Apoptotic (%),[3],58%
same,Population Fragmented Nuclei (%),[3],11%
same,Population Healthy Nuclei (%),[3],24%
same,Population Hoechst High Intensity Objects (%),[3],15%
same,Population Membrane Permeable-Phenotype (%),[3],5%
same,Population Mitochondria Different-Phenotype (%),[3],88%
same,Population Mitotic Cells (%),[3],41%
same,Population Normal (%),[3],84%
same,Population Pyknosed Nuclei (%),[3],63%
same,Population Tubulin-Different-Phenotype (%),[3],76%
same,Total Cell Count,[3],287
same,Population Apoptotic (%),[4],25%
same,Population Fragmented Nuclei (%),[4],4%
same,Population Healthy Nuclei (%),[4],34%
same,Population Hoechst High Intensity Objects (%),[4],3%
same,Population Membrane Permeable-Phenotype (%),[4],15%
same,Population Mitochondria Different-Phenotype (%),[4],48%
same,Population Mitotic Cells (%),[4],74%
same,Population Normal (%),[4],96%
same,Population Pyknosed Nuclei (%),[4],60%
same,Population Tubulin-Different-Phenotype (%),[4],66%
same,Total Cell Count,[4],228
same,Population Apoptotic (%),[5],48%
same,Population Fragmented Nuclei (%),[5],11%
same,Population Healthy Nuclei (%),[5],36%
same,Population Hoechst High Intensity Objects (%),[5],13%
same,Population Membrane Permeable-Phenotype (%),[5],3%
same,Population Mitochondria Different-Phenotype (%),[5],67%
same,Population Mitotic Cells (%),[5],51%
same,Population Normal (%),[5],86%
same,Population Pyknosed Nuclei (%),[5],51%
same,Population Tubulin-Different-Phenotype (%),[5],52%
same,Total Cell Count,[5],327
same,Population Apoptotic (%),[6],14%
same,Population Fragmented Nuclei (%),[6],4%
same,Population Healthy Nuclei (%),[6],57%
same,Population Hoechst High Intensity Objects (%),[6],2%
same,Population Membrane Permeable-Phenotype (%),[6],15%
same,Population Mitochondria Different-Phenotype (%),[6],20%
same,Population Mitotic Cells (%),[6],85%
same,Population Normal (%),[6],97%
same,Population Pyknosed Nuclei (%),[6],37%
same,Population Tubulin-Different-Phenotype (%),[6],34%
same,Total Cell Count,[6],231
same,Population Apoptotic (%),[7],56%
same,Population Fragmented Nuclei (%),[7],16%
same,Population Healthy Nuclei (%),[7],15%
same,Population Hoechst High Intensity Objects (%),[7],17%
same,Population Membrane Permeable-Phenotype (%),[7],5%
same,Population Mitochondria Different-Phenotype (%),[7],91%
same,Population Mitotic Cells (%),[7],43%
same,Population Normal (%),[7],82%
same,Population Pyknosed Nuclei (%),[7],67%
same,Population Tubulin-Different-Phenotype (%),[7],91%
same,Total Cell Count,[7],284
same,Population Apoptotic (%),[8],41%
same,Population Fragmented Nuclei (%),[8],7%
same,Population Healthy Nuclei (%),[8],46%
same,Population Hoechst High Intensity Objects (%),[8],4%
same,Population Membrane Permeable-Phenotype (%),[8],15%
same,Population Mitochondria Different-Phenotype (%),[8],47%
same,Population Mitotic Cells (%),[8],58%
same,Population Normal (%),[8],95%
same,Population Pyknosed Nuclei (%),[8],46%
same,Population Tubulin-Different-Phenotype (%),[8],74%
same,Total Cell Count,[8],245
same,Population Apoptotic (%),[9],50%
same,Population Fragmented Nuclei (%),[9],15%
same,Population Healthy Nuclei (%),[9],28%
same,Population Hoechst High Intensity Objects (%),[9],16%
same,Population Membrane Permeable-Phenotype (%),[9],6%
same,Population Mitochondria Different-Phenotype (%),[9],48%
same,Population Mitotic Cells (%),[9],50%
same,Population Normal (%),[9],83%
same,Population Pyknosed Nuclei (%),[9],55%
same,Population Tubulin-Different-Phenotype (%),[9],41%
same,Total Cell Count,[9],356
same,Population Apoptotic (%),[10],9%
same,Population Fragmented Nuclei (%),[10],5%
same,Population Healthy Nuclei (%),[10],74%
same,Population Hoechst High Intensity Objects (%),[10],4%
same,Population Membrane Permeable-Phenotype (%),[10],7%
same,Population Mitochondria Different-Phenotype (%),[10],11%
same,Population Mitotic Cells (%),[10],90%
same,Population Normal (%),[10],95%
same,Population Pyknosed Nuclei (%),[10],20%
same,Population Tubulin-Different-Phenotype (%),[10],34%
same,Total Cell Count,[10],361
same,Population Apoptotic (%),[11],66%
same,Population Fragmented Nuclei (%),[11],24%
same,Population Healthy Nuclei (%),[11],6%
same,Population Hoechst High Intensity Objects (%),[11],22%
same,Population Membrane Permeable-Phenotype (%),[11],7%
same,Population Mitochondria Different-Phenotype (%),[11],100%
same,Population Mitotic Cells (%),[11],33%
same,Population Normal (%),[11],77%
same,Population Pyknosed Nuclei (%),[11],69%
same,Population Tubulin-Different-Phenotype (%),[11],84%
same,Total Cell Count,[11],276
same,Population Apoptotic (%),[12],63%
same,Population Fragmented Nuclei (%),[12],12%
same,Population Healthy Nuclei (%),[12],44%
same,Population Hoechst High Intensity Objects (%),[12],5%
same,Population Membrane Permeable-Phenotype (%),[12],22%
same,Population Mitochondria Different-Phenotype (%),[12],41%
same,Population Mitotic Cells (%),[12],36%
same,Population Normal (%),[12],94%
same,Population Pyknosed Nuclei (%),[12],43%
same,Population Tubulin-Different-Phenotype (%),[12],64%
same,Total Cell Count,[12],237

# Source: ChEMBL document CHEMBL4689842, “EUbOPEN Chemogenomics Library wave 1” (2021)
